From PubChem BioAssay
HTRA1 inh: blocks human HTRA1 serine peptidase | recombinant HTRA1, FP-rhodamine activity-based probe, fluorescence polarization | Q92743 | 340,000 compounds, 0.5% hits | inhibition, % at 5.96 µM; in the data active = inhibition above about 36%
Target sequence (Q92743 whole entry, looked up): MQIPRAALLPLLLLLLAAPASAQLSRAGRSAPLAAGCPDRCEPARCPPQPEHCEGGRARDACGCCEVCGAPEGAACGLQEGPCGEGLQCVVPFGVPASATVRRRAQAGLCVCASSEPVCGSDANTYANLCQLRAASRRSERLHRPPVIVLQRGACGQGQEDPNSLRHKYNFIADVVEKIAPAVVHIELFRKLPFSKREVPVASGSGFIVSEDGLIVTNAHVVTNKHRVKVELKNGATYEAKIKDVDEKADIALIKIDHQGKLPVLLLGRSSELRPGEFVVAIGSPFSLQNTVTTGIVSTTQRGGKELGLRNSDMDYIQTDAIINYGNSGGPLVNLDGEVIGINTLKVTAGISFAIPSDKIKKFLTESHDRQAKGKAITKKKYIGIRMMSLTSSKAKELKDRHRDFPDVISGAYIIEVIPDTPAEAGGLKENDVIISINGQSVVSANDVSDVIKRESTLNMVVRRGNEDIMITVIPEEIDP
TCR-CD3 inh: inhibitors of human TCR-CD3 interaction. TAMRA-labeled TCR probe fluorescence, biochemical. inhibition, % at 9.4 µM. 360,000 compounds, 0.37% hits. AID 651800;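 also: recombinant mutant TCR 2C K166C tagged with TAMRA read by polarization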
PME-1 inh: blocks human protein phosphatase methylesterase 1. Q9Y570. recombinant PME-1, FP-Rh probe fluorescence polarization. inhibition, % at 5.9 µM. 320,000 compounds, 0.53% hits. AID 2130;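 active = inhibition above the campaign mean of all compounds plus 3 SD, cut at about 26% in these data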;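 also: competitive labeling of PME-1 active site by serine hydrolase directed probe; inhibitors block probe labeling so polarization falls and inhibition rises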
SIAE inh: human SIAE inhibition, primary screen. Q9HAT2. SIAE FP-Rh probe binding, fluorescence polarization. inhibition, % at 9.66 µM. 370,000 compounds, 0.69% hits;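 active = inhibition above a cutoff: mean of compounds within the control limits plus 3 SD of those, cut at about 17% in these data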
mABHD4 FP: inhibitors of mouse ABHD4; Q8VD66; purified mABHD4, FP-Rh probe fluorescence polarization; inhibition, % at 8.92 µM; 370,000 compounds, 0.54% hits; AID 720543;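 active = inhibition exceeding the mean over every tested compound plus 3 SD, cut at about 30% in these data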
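assay system = mABHD4 protein | compound dosing = single nominal dose of 8.92 µM, 0.89% DMSO final | read-out basis = percent inhibition of probe binding, normalized to plate controls | schedule = Enzyme–compound pre-incubation 45 min, then probe 60 min, both 25 °C | detection = fluorescence polarization, excitation 525 nm, emission 598 nm, BODIPY TMR filters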
Fam108B counter: counter-screen for RBBP9 inhibitors: inhibitors of mouse Fam108B | recombinant Fam108B, FP-Rh probe fluorescence polarization | inhibition, % at 9.51 µM | 300,000 compounds, 0.33% hits | AID 1947;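 active = inhibition above the screen mean inhibition plus 3 SD, computed separately per campaign, cut at about 18% in these data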;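 also: inhibitors lower polarization as less probe binds the enzyme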
HTRA1 conf: confirmation of human HTRA1 inhibitors. inhibition, % at 5.96 µM. 1,600 compounds, 66% hits. recombinant HTRA1, FP-rhodamine activity-based probe, fluorescence polarization. shares compounds with HTRA1 inh;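 active = mean inhibition over three repeats above a set limit taken from the earlier primary screen, cut at about 37% in these data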;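 also: inhibitors block probe binding so polarization drops and inhibition rises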
BSA probe FL: interferes with TAMRA-BSA probe, flagging TCR-CD3 hits; 1,200 compounds, 10% hits; inhibition, % at 9.4 µM; shares compounds with TCR-CD3 inh; TAMRA-labeled BSA probe fluorescence counterscreen; in the data active = inhibition above about 23%
TCR-CD3 conf: TCR-CD3 interaction inhibition, confirmation; shares compounds with TCR-CD3 inh; TAMRA-labeled TCR probe fluorescence binding assay; inhibition, % at 9.4 µM; 1,200 compounds, 48% hits
ABHD4 confirm: confirmation of mouse ABHD4 inhibitors | shares compounds with mABHD4 FP | purified mABHD4, FP-Rh probe fluorescence polarization | inhibition, % at 8.92 µM | 1,800 compounds, 55% hits;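 active = mean inhibition across replicates above the hit cutoff set in the primary screen, cut at about 30% in these data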
Numbers stand for hits; - = inactive; . = not tested or not shown. Compounds with a hit are over-represented: about 1.8% of the library has one in this group of screens. Rule as the data show it, unless noted: active = inhibition above about 19%; inactive = the rest.

SMILES	HTRA1 inh	TCR-CD3 inh	PME-1 inh	SIAE inh	mABHD4 FP	Fam108B counter	HTRA1 conf	ABHD4 confirm	others
COc1cc2c(cc1NC(=O)CSc1nnc(-c3ccccc3F)n1-c1ccc(C)cc1)oc1ccccc12	.	.	.	-	-	.	.	.
O=C(COC(=O)c1ccc2ncsc2c1)NC(=O)NCc1ccccc1	39.2	-	-	-	-	-	-	.
CCOC(=O)Cn1cc(CN2CCS(=O)(=O)N(Cc3ccc(C)cc3)C(C(=O)OC)C2)nn1 (configuration not stated)	.	.	.	-	-	.	.	.
CCOC(=O)c1ccc(CC(=O)c2ccc(O)cc2O)o1	-	-	-	-	-	-	.	.
[O-][n+]1c(/C=C/c2ccccc2)ccc2ccccc21	-	-	.	-	-	.	.	.
Cc1ccc(SCc2cc(=O)c3c(=O)n(-c4ccccc4)[nH]c3[nH]2)cc1	56.0	-	-	-	54.4	-	-	34.5
O=C1c2cc(O)cc(O)c2C(=O)c2c1cc(O)c([C@@H](CO)CCO)c2O	39.1	-	-	-	56.4	-	-	51.1
COc1cc(C=NNc2ccc(S(=O)(=O)Nc3ccccc3C(=O)O)cc2[N+](=O)[O-])ccc1O	49.0	-	.	-	64.4	.	74.9	91.2
Cc1ccc(S(=O)(=O)NC(=O)Nc2ccc(N(C)C)cc2)cc1	43.9	-	-	-	-	-	44.8	.
CCn1nc(NS(=O)(=O)c2ccccc2)c2cc3cccc(C)c3nc21	-	-	-	-	-	-	.	.
Cc1cn([C@H]2C[C@H](O)[C@@H](CNC(=O)[C@H]3CCC(=O)N3)O2)c(=O)[nH]c1=O	-	-	.	-	-	.	.	.
Cc1ccc(NC(=O)[C@@H](Cc2ccccc2)NC(=O)[C@H]2O[C@@H](n3ccc(=O)[nH]c3=O)[C@H](O)[C@@H]2O)cc1C	.	-	.	-	-	.	.	.
C[C@H](CO)N1C[C@H](C)[C@@H](CN(C)S(=O)(=O)c2ccc(F)cc2)Oc2cc(Br)ccc2S1(=O)=O	.	-	.	-	-	.	.	.
O=C(O)C(Cc1ccccc1)N1C(=O)/C(=C/C=C/c2ccco2)SC1=S (configuration not stated)	36.9	-	.	-	41.8	.	-	-
O=C(O)COc1ccccc1C(Nc1ccccn1)c1cc(Cl)c2cccnc2c1O (configuration not stated)	73.8	-	-	-	32.8	-	83.7	-
COc1ccc(Cn2c(O)c(C=Nc3ccc(OC)cc3)c3ccccc3c2=O)cc1	-	-	-	-	-	-	.	.
Cc1ccc(C)n1-c1ccc(N(C)C)cc1	38.2	-	-	-	31.7	-	39.6	-
Nc1ccc2nc(C3CCCCC3)[nH]c2c1	-	-	-	-	-	-	.	.
CCC(C)Sc1ccc(-c2nc3ccc(C)cn3c2NC2CCCCC2)cc1 (configuration not stated)	-	.	-	.	.	-	.	.
C=CCn1c(SCC(=O)c2ccc(O)c(O)c2)nnc1-c1ccc(C)cc1	60.1	-	-	-	33.5	.	66.2	-
O=C(NCCc1ccc(O)c(O)c1)C1COc2ccccc2O1 (configuration not stated)	40.0	-	-	-	-	-	60.7	.
Cc1ccc(/C=C2\Oc3cc(OC(=O)N4CCOCC4)ccc3C2=O)cc1	-	-	-	-	-	-	.	.
CCCC(=O)OC12CCCN(C1)/C(=C/c1ccc(Cl)cc1)C2 (configuration not stated)	.	.	.	-	-	.	.	.
COc1ccc2c(c1)c(C(=O)N/N=C/c1ccc(O)c(O)c1)c(C)n2C	43.0	-	-	-	-	-	63.8	.
CC(=O)c1ccc(NC(=O)NC2CCCCN(Cc3cccc(Cl)c3)C2=O)cc1 (configuration not stated)	.	.	.	-	-	.	.	.
CN(C)C(=O)NCCCC#Cc1ccccc1	.	.	.	-	-	.	.	.
O=C(O)c1ccccc1NS(=O)(=O)c1ccc(N/N=C/c2cccc(O)c2O)c([N+](=O)[O-])c1	73.7	24.7	.	-	85.5	.	77.6	76.7	BSA probe FL=-;TCR-CD3 conf=23.6
Oc1cccc(/C=N/N=C/c2cccc(O)c2O)c1O	36.2	-	-	-	35.8	-	45.0	-
